These results are taken from ChEMBL document CHEMBL1143576, “Discovery of 2-arylthiazolidine-4-carboxylic acid amides as a new class of cytotoxic agents for prostate cancer” (J Med Chem, 2005).

Bounds are passed on as bounds.

For assay [1], the system named is LNCaP. As to the kind of experiment: Antiproliferative activity against prostate cancer LNCaP Cell line using sulforhodamine B(SRB) assay. To be noted: Homo sapiens, Prostate gland. It counts as functional, cell-based. In a few lines:
(§1)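 Cells seeded at 1000 to 5000 per well, depending on growth rate, and exposed to a range of concentrations for 96 h, in three to five replicates. Stocks were 5 to 20 mM in DMSO, diluted into complete medium. Endpoint cell number was measured by SRB: 10% trichloroacetic acid fixation, 0.4% SRB stain, absorbance at 540 nm.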

Assay [2] deals with PPC-1. Description: Antiproliferative activity against prostate cancer PPC-1 cell line using sulforhodamine B(SRB) assay. It counts as functional, cell-based. To be noted: Homo sapiens. In a few lines: as §1
Assay [3] has as its system DU-145. Description: Antiproliferative activity against prostate cancer DU-145 cell line using sulforhodamine B(SRB) assay. In kind it is functional, cell-based. To be noted: Homo sapiens. In a few lines:
as §1

For assay [4], the system named is PC-3. Description: Antiproliferative activity against prostate cancer PC-3 cell line using sulforhodamine B(SRB) assay. In kind it is functional, cell-based, Homo sapiens. In short, it runs like this:
as §1

Assay [5] relates to RH7777. As to the kind of experiment: Antiproliferative effect against RH7777 cell line using sulforhodamine B(SRB) assay. In kind it is functional, cell-based. To be noted: Rattus norvegicus. In short, it runs like this: as §1
The test system of assay [6] is TSU. As to the kind of experiment: Antiproliferative activity against prostate cancer TSU-Pr1 cell line using sulforhodamine B(SRB) assay. In kind it is functional, cell-based. The note with it: Homo sapiens. In short, it runs like this: as §1
Assay [7] concerns PC-3. Description: Induction of apoptosis in human PC-3 cell line at 5 uM concentration after 72 hr. In kind it is functional. In short, it runs like this: (§2)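 Cells were exposed to compound for 72 h. Cytoplasmic DNA-histone complexes (mono- and oligonucleosomes) were quantified by sandwich ELISA using monoclonal antibodies against DNA and histones. The enrichment factor is the OD405 ratio of treated to untreated cells.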

Assay [8] relates to PC-3. As to the kind of experiment: Induction of apoptosis in human PC-3 cell line at 2 uM concentration after 72 hr. In kind it is functional. In a few lines:
as §2

The test system of assay [9] is LNCaP. As to the kind of experiment: Induction of apoptosis in human LNCaP Cell line at 2 uM concentration after 72 hr. It counts as functional. In short, it runs like this:
as §2

For assay [10], the system named is LNCaP. Description: Induction of apoptosis in human LNCaP Cell line at 5 uM concentration after 72 hr. In kind it is functional. In short, it runs like this: as §2
Assay [11] relates to PC-3. As to the kind of experiment: Induction of apoptosis in human PC-3 cell line at 10 uM concentration after 72 hr. In kind it is functional. In a few lines: as §2
Assay [12] relates to PC-3. Description: Induction of apoptosis in human PC-3 cell line at 20 uM concentration after 72 hr. It counts as functional. In a few lines:
as §2

Assay [13] has as its system LNCaP. As to the kind of experiment: Induction of apoptosis in human LNCaP Cell line 10at uM concentration after 72 hr. In kind it is functional. In a few lines:
as §2

The test system of assay [14] is LNCaP. Description: Induction of apoptosis in human LNCaP Cell line 20 at uM concentration after 72 hr. It counts as functional. In short, it runs like this:
as §2

For assay [15], the system named is RH7777 (Rattus norvegicus). Description: Antiproliferative effect against RH7777 cell line using sulforhodamine B(SRB) assay; No activity.
Assay [16] has as its system LNCaP. Description: Induction of apoptosis in human LNCaP Cell line at 10 uM concentration after 72 hr. It counts as functional. In a few lines: as §2
In assay [17] the test system is RH7777 (Rattus norvegicus). As to the kind of experiment: Induction of apoptosis in rat RH7777 cell line at 2 uM concentration after 72 hr.
The test system of assay [18] is RH7777. Description: Induction of apoptosis in rat RH7777 cell line at 5 uM concentration after 72 hr.
Assay [19] has as its system RH7777. Description: Induction of apoptosis in rat RH7777 cell line at 10 uM concentration after 72 hr.
Setting [20] is: Homo sapiens, PC-3, read-out: IC50.

By IC50 is commonly meant the point on the concentration scale where inhibition reaches its midpoint. For `CCCCCCCCCCCCCCCCCCNC(=O)[C@H]1CSC(c2ccccc2)N1.Cl` (stereo partly drawn), the concentration for half-maximal inhibition (IC50) in assay [1] turned out to be 2.1 µM; in [2] it was 2 µM; in [3] it was 5.4 µM; in assay [4] (setting [20]) it was 7.8 µM; in assay [5], 25.6 µM; in assay [6], 5 µM. Further, the Apoptosis is 2.3 in assay [7]; 1.4 in assay [8]; 4.5 in assay [9]; 45.2 in assay [10]; 3.4 in [11]; 12.7 in assay [12]. Also, the results for the Apoptosis in assay [13] and in assay [14] were 37.1 and 26.1, respectively.
As for `CCCCCCCCCCCCCCCCCCCNC(=O)[C@H]1CSC(c2ccccc2)N1.Cl` (stereo partly drawn), the IC50 was 13.6 µM in assay [1]; 16.8 µM in assay [2]; greater than 20 µM in assay [3]; “No activity” in assay [4] (pc-3); greater than 20 µM in assay [6]; “No activity” in assay [15].
As for `CCCCCCCCCCCCCCCCCCNC(=O)[C@H]1CSC(c2cc(OC)c(OC)c(OC)c2)N1` (stereo partly drawn), the 50% inhibitory concentration (IC50) was 0.82 µM in assay [1]; 0.48 µM in assay [2]; 3.9 µM in [3]; 4 µM in assay [4] (setting [20]); 11.4 µM in [5]; 2.4 µM in [6].
Take `CCCCCCCCCCCCCCCCCCNC(=O)c1csc(-c2ccccc2)n1`: the IC50 in assay [1], in [2], in assay [3], in assay [4] (setting [20]), in assay [5] and in assay [6] was greater than 20 µM each time.
`CCCCCCCCCCCCCCCCCCNC(=O)[C@H]1CSC(c2ccc(OC)c(OC)c2)N1` (stereo partly drawn): the concentration for half-maximal inhibition (IC50) in assay [1] worked out at 0.85 µM; in assay [2], 0.58 µM; in assay [3], 4.5 µM; in assay [4] (setting [20]) it was 5.2 µM; in assay [5] it was 10.3 µM; in assay [6], 2.4 µM.
As to `CCCCCCCCCCCCCCCCCCNC(=O)[C@H]1CSC(Cc2ccccc2)N1` (stereo partly drawn), the half-inhibitory concentration (IC50) in assay [1] was 4.4 µM; in assay [2] it was 4 µM; in assay [3], 15.3 µM; in assay [4] (setting [20]) it was 16.4 µM; in assay [5] it was greater than 20 µM; in assay [6], 11.2 µM.
With `CCCCCCCCCCCCCCCCCCNC(=O)[C@H]1CSC(c2ccc(C)cc2)N1` (stereo partly drawn), the concentration for half-maximal inhibition (IC50) was 1.9 µM in [1]; 1.9 µM in assay [2]; 10.5 µM in [3]; 12.8 µM in [4] (setting [20]); greater than 20 µM in assay [5]; 8 µM in [6].
Regarding `CCCCCCCCCCCCCCCCCCNC(=O)[C@H]1CSC(c2ccccc2)N1S(C)(=O)=O` (stereo partly drawn), the concentration for half-maximal inhibition (IC50) in [1], in assay [2], in [3], in [4] (setting [20]), in [5] and in assay [6] was greater than 20 µM throughout.
For `CCCCCCCCCCCCCCCCCCNC(=O)[C@H]1CSC(c2ccoc2)N1` (stereo partly drawn), the 50% inhibitory concentration (IC50) in [1] was 1.7 µM; in assay [2], 1.1 µM; in [3], 6.6 µM; in assay [4] (setting [20]) it was 8.1 µM; in assay [5] it was 10.4 µM; in assay [6], 4.2 µM.
Regarding `CCCCCCCCCCCCCCNC(=O)[C@H]1CSC(c2ccccc2)N1.Cl` (stereo partly drawn), the IC50 is 1.4 µM in assay [1]; 1.3 µM in assay [2]; 2.4 µM in assay [3]; 3 µM in assay [4] (setting [20]); 3.4 µM in [5]; 2 µM in [6]. Further, the Apoptosis is listed as 18.7 in assay [7]; 1.8 in assay [8]; 14.1 in assay [9]; 75.4 in [10]; 54 in [11]; 80.7 in [16]. Besides, the Apoptosis in assay [17] amounted to 2.6; in assay [18], 3.2; in [19] it was 2.5.
On to `CCCCCCCNC(=O)[C@H]1CSC(c2ccccc2)N1` (stereo partly drawn), for which the half-inhibitory concentration (IC50) was determined as 12.4 µM in assay [1]; 34.7 µM in assay [2]; 44.9 µM in assay [3]; 38.5 µM in assay [4] (setting [20]); 52.2 µM in assay [5]; 28 µM in assay [6].
On to `CCCCCCCCCCCCCCCCCCNC(=O)[C@H]1CSC(C2CCCCC2)N1` (stereo partly drawn), for which the IC50 in assay [1] is 12.8 µM; in assay [2], 9.3 µM; in assay [3] it was greater than 20 µM; in [4] (setting [20]), greater than 20 µM; in assay [5], greater than 20 µM; in [6] it was greater than 20 µM.
With `CCCCCCCCCCCCCCCCCCNC(=O)[C@H]1CSC(c2cccc(O)c2)N1` (stereo partly drawn), the 50% inhibitory concentration (IC50) in assay [1] is 1.7 µM; in assay [2] it was 1.2 µM; in assay [3], 5.7 µM; in assay [4] (setting [20]), 6.7 µM; in assay [5], 31 µM; in assay [6] it was 4 µM.
`CCCCCCCCCCCCCCCCCCNC(=O)[C@H]1CSC(c2ccc(NC(C)=O)cc2)N1` (stereo partly drawn): the half-maximal inhibitory concentration (IC50) in assay [1] was 1.3 µM; in [2], 0.55 µM; in assay [3] it was 3.1 µM; in assay [4] (setting [20]) it was 5.6 µM; in assay [5] it was 21.1 µM; in [6], 0.94 µM.
For the molecule `CCCCCCCCCCCCCCCCCCNC(=O)[C@H]1CSC(c2c(Cl)cccc2Cl)N1` (stereo partly drawn), the 50% inhibitory concentration (IC50) in assay [1] is 13.1 µM; in [2], 17.1 µM; in assay [3], greater than 20 µM; in [4] (setting [20]) it was greater than 20 µM; in assay [5], greater than 20 µM; in assay [6], 20 µM.
As for `CCCCCCCCCCCCCCCCCCNC(=O)[C@H]1CSC(c2c[nH]c3ccccc23)N1` (stereo partly drawn), the IC50 in [1] is 2.1 µM; in assay [2], 1.3 µM; in assay [3], 8.9 µM; in [4] (setting [20]) it was 11.5 µM; in assay [5] it was greater than 20 µM; in [6], 4.4 µM.
